Here are results for ten molecules from ChEMBL document CHEMBL1140411, “Deoxyuridine triphosphate nucleotidohydrolase as a potential antiparasitic drug target” (J Med Chem, 2005).

The structures appear in SMILES notation.

In general, Ki refers to the equilibrium dissociation constant of an inhibitor or competing ligand from its target. Low readings indicate tighter binding, high ones weaker binding. The term IC50 denotes the concentration at which inhibition is half-maximal.

Experiment [1] has as its target T1, Deoxyuridine 5'-triphosphate nucleotidohydrolase, mitochondrial (Homo sapiens, UniProt P33316).
T1 sequence (P33316 whole entry): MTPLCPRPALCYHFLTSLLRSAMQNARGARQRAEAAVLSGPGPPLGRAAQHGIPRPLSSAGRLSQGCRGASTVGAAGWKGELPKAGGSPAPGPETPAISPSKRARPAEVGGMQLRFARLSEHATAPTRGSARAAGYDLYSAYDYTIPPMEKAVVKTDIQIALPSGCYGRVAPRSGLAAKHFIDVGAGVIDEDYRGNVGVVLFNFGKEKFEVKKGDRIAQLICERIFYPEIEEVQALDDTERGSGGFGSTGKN
Kind of experiment: Inhibitory constant against human deoxyuridine 5'-triphosphate nucleotidohydrolase expressed in Escherichia coli BL21 (DE3) cells. The essentials:
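Human dUTPase expressed in E. coli BL21(DE3) and purified like the Plasmodium enzyme (phosphocellulose, then gel filtration). dUTP hydrolysis followed continuously by stopped-flow as pH-indicator absorbance (cresol red/bicine, 50:2000 µM, 573 nm). Apparent KM from integrated Michaelis-Menten fits at each inhibitor concentration; Ki from linear KMapp versus [I].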

The target in experiment [2] is T2, dUTP pyrophosphatase (Plasmodium falciparum 3D7) (UniProt Q8II92).
T2 sequence (whole entry): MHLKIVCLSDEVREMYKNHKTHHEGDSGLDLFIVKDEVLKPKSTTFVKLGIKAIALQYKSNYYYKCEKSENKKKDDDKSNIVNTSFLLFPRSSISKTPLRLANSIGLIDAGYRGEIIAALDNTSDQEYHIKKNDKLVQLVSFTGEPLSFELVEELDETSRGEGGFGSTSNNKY
Kind of experiment: Selectivity index for Plasmodium falciparum deoxyuridine 5'-triphosphate nucleotidohydrolase defined as (Ki Human)/(Ki Plasmodium falciparum); na= not relevant. The essentials: (§1)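 Ratio of human dUTPase Ki to P. falciparum dUTPase Ki. Both Ki values came from stopped-flow pH-indicator assays following dUTP hydrolysis, with Ki derived from the dependence of apparent KM on inhibitor concentration.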

The target in experiment [3] is T3, dUTP pyrophosphatase (Leishmania major, UniProt O15826).
T3 sequence (O15826 whole entry): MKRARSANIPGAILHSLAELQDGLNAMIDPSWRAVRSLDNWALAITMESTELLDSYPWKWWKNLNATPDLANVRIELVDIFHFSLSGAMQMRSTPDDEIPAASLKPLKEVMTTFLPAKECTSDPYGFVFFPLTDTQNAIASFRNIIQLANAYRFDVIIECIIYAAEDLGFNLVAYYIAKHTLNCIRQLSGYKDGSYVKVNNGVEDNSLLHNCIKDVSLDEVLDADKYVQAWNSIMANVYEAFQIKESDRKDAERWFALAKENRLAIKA
Kind of experiment: Inhibitory constant against Leishmania major deoxyuridine 5'-triphosphate nucleotidohydrolase.

In experiment [4] the target is T4, dUTP pyrophosphatase (Plasmodium falciparum 3D7, UniProt Q8II92).
T4 sequence (Q8II92 whole entry): T2 sequence (whole entry)
Kind of experiment: Inhibitory constant against Plasmodium falciparum deoxyuridine 5'-triphosphate nucleotidohydrolase expressed in Escherichia coli BL21 (DE3) cells. The essentials: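 Recombinant PfdUTPase expressed in E. coli BL21(DE3) and purified by phosphocellulose and gel filtration to ~96% purity. Continuous stopped-flow assay following proton release with cresol red/bicine (50:2000 µM, 573 nm). Mix: 30 nM enzyme, 50 µM dUTP, 5 mM MgCl2, 2.5 mM DTT, 1.25 mg/mL BSA, 100 mM KCl. KMapp from integrated Michaelis-Menten fits, plotted against [I] to give Ki.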

The next experiment deals with L6. The experiment is described as follows: In vitro cytotoxicity aganist rat skeletal myoblasts (L-6 cells) after 72 hours. The conditions noted are these: L6, 72 h. The format is functional, cell-based. The essentials:
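L-6 rat skeletal myoblasts seeded at 4 × 10^4 cells/mL in RPMI 1640 with 10% FBS and 2 mM L-glutamine. After 24 h, medium replaced with a serial drug dilution, then 72 h at 37 °C, 5% CO2. Alamar Blue added for a further 2-4 h. Fluorescence read at ex 536/em 588 nm. Run twice independently, in duplicate.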

Experiment [5] concerns Trypanosoma brucei rhodesiense. Kind of experiment: Inhibitory constant against Trypanosoma brucei rhodesiense upon incubation with the compound at 37 degrees C under a 5% CO2 atmosphere for 72 hours. The format is functional, organism-based.
A further experiment has as its system Leishmania donovani. The experiment is described as follows: In vitro growth inhibitory activity against Leishmania donovani amastigotes at 37 degrees C under a 5% CO2 atmosphere for 96 hours. The format is functional, organism-based. The essentials: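 Mouse peritoneal macrophages in RPMI 1640 with 10% heat-inactivated FBS, infected after 24 h with L. donovani amastigotes at 3:1 (amastigote:macrophage). Free amastigotes washed out at 4 h. Next day, drug-containing medium added for 96 h at 37 °C, 5% CO2. Slides methanol-fixed and Giemsa-stained. Percentage of infected macrophages scored microscopically versus control; IC50 by linear regression. Twice independently, in duplicate.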

A further experiment relates to Trypanosoma cruzi. Kind of experiment: In vitro growth inhibitory activity against Trypanosoma cruzi in rat L-6 cells upon incubation at 37 degrees C in 5% CO2 atmosphere for 4 days. The conditions noted are these: L6, 96 h. The experiment is classed as functional, organism-based. The essentials: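 L-6 cells seeded at 2000 cells/well in RPMI 1640 with 10% FBS and 2 mM L-glutamine. After 24 h, 5000 T. cruzi Tulahuen C2C4 LacZ trypomastigotes added with serial drug dilutions, then 4 days at 37 °C, 5% CO2. CPRG/Nonidet substrate added and colour read at 540 nm after 2-4 h. IC50 from sigmoidal curve. Twice independently, in duplicate.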

In experiment [6] the target is T2, dUTP pyrophosphatase (Plasmodium falciparum 3D7). Kind of experiment: Selectivity index for Plasmodium falciparum deoxyuridine 5'-triphosphate nucleotidohydrolase defined as (Ki Human)/(Ki Plasmodium falciparum). The essentials:
as §1

For the next experiment, the system named is Plasmodium falciparum. Kind of experiment: In vitro inhibitory activity against Plasmodium falciparum as [3H]hypoxanthine (50 uL) incorporation at 37C. The format is functional, organism-based.

Regarding `NCC1OC(n2ccc(=O)[nH]c2=O)CC1O` (stereo not drawn), the Ki (in [1]; at dUTP pyrophosphatase [3]; on dUTP pyrophosphatase [4]) was over 1000 µM in each case. Besides, the SI entry in [2] was “Not Relevant”.
On to `O=C(OC[C@H]1O[C@@H](n2ccc(=O)[nH]c2=O)C[C@@H]1O)c1ccccc1`, for which the values for the Ki (in experiment [1]; on dUTP pyrophosphatase [3]; at dUTP pyrophosphatase [4]) were over 1000 µM, over 1000 µM and 268 µM, respectively. For the same molecule, the IC50 with L6 is over 271 µM; in experiment [5], 117 µM; with Leishmania donovani, over 90 µM; in the experiment with Trypanosoma cruzi, over 271 µM; in the experiment with Plasmodium falciparum, over 15 µM. Besides, the SI in experiment [6] is over 3.
`CCCCC(=O)OC[C@H]1O[C@@H](n2ccc(=O)[nH]c2=O)C[C@@H]1O`: the Ki in experiment [1] is over 1000 µM; on dUTP pyrophosphatase [3] it was over 1000 µM; at dUTP pyrophosphatase [4] it was 228 µM. In addition, the IC50 with L6 was over 289 µM; in experiment [5], 147 µM; in the experiment with Leishmania donovani, 96 µM; in the experiment with Trypanosoma cruzi it was over 284 µM; in the experiment on Plasmodium falciparum, over 16 µM. This molecule also yielded an SI in experiment [6] of over 4.
For `CS(=O)(=O)NCC1OC(n2ccc(=O)[nH]c2=O)CC1O` (stereo not drawn), the Ki in experiment [1] is over 1000 µM; at dUTP pyrophosphatase [3], over 1000 µM; at dUTP pyrophosphatase [4], 178 µM. The IC50 with L6 is over 295 µM; in experiment [5], 147 µM; in the experiment with Leishmania donovani, over 98 µM; in the experiment on Trypanosoma cruzi it was over 295 µM; with Plasmodium falciparum, over 16 µM. In [6], this molecule had an SI of over 5.
For the molecule `CCOP(=O)(CC(=O)OC[C@H]1O[C@@H](n2ccc(=O)[nH]c2=O)C[C@@H]1O[Si](C)(C)C(C)(C)C)OCC`, the IC50 in [5] is 40 µM; in the experiment on Leishmania donovani, over 58 µM; with Trypanosoma cruzi it was 75 µM; in the experiment with Plasmodium falciparum it was 18 µM. Moreover, the SI entry in experiment [2] is “Not Relevant”. Moreover, the Ki was over 1000 µM on dUTP pyrophosphatase [3] and 217 µM on dUTP pyrophosphatase [4].
For the molecule `O=c1ccn(C2C=CC(CO[Si](c3ccccc3)(c3ccccc3)c3ccccc3)O2)c(=O)[nH]1` (stereo not drawn), the Ki is over 1000 µM in [1], 350 µM on dUTP pyrophosphatase [3] and 1.3 µM on dUTP pyrophosphatase [4]. The IC50 is 85 µM in the experiment on L6; 1.6 µM in [5]; 13 µM in the experiment with Leishmania donovani; 42 µM with Trypanosoma cruzi; 1 µM in the experiment with Plasmodium falciparum. The SI in experiment [6] is over 769.
`CCCCC(=O)NCC1OC(n2ccc(=O)[nH]c2=O)CC1O` (stereo not drawn): the Ki in [1] is over 1000 µM; at dUTP pyrophosphatase [3] it was over 1000 µM; on dUTP pyrophosphatase [4], 189 µM. Besides, the IC50 in the experiment with L6 was over 289 µM; in experiment [5] it was 149 µM; in the experiment on Leishmania donovani, over 97 µM; with Trypanosoma cruzi, over 289 µM; with Plasmodium falciparum it was over 16 µM. For the same molecule, the SI in experiment [6] was over 5.
On to `CCOP(=O)(CC(=O)OC[C@H]1O[C@@H](n2ccc(=O)[nH]c2=O)C[C@@H]1O)OCC`, for which the Ki in experiment [1] is over 1000 µM; on dUTP pyrophosphatase [3], over 1000 µM; on dUTP pyrophosphatase [4], 123 µM. In addition, the IC50 with L6 is 168 µM; in experiment [5], 123 µM; in the experiment on Leishmania donovani it was over 74 µM; in the experiment with Trypanosoma cruzi, over 222 µM; in the experiment on Plasmodium falciparum, 98 µM. This molecule had an SI in [6] of over 8.
Regarding `CC(C)(C)[Si](C)(C)OC1CC(n2ccc(=O)[nH]c2=O)OC1CNP(=O)(Oc1ccccc1)Oc1ccccc1` (stereo not drawn), the Ki in [1] is 232 µM; at dUTP pyrophosphatase [3] it was over 1000 µM; on dUTP pyrophosphatase [4], 67 µM. The IC50 in the experiment with L6 is 18 µM; in experiment [5], 28 µM; with Leishmania donovani, under 6 µM; in the experiment on Trypanosoma cruzi, 6 µM; in the experiment with Plasmodium falciparum, 4 µM. The SI in experiment [6] was 3.5.
As to `CCOP(=O)(OCC)OC[C@H]1O[C@@H](n2ccc(=O)[nH]c2=O)C[C@@H]1O[Si](C)(C)C(C)(C)C`, the Ki in experiment [1] was over 1000 µM; on dUTP pyrophosphatase [3], over 1000 µM; at dUTP pyrophosphatase [4], 340 µM. Also, the IC50 in the experiment with L6 is 108 µM; in experiment [5], 35 µM; in the experiment on Leishmania donovani it was 63 µM; in the experiment with Trypanosoma cruzi, 41 µM; in the experiment with Plasmodium falciparum, over 10 µM. Further, the SI in experiment [6] was over 3.
